Columns and labels:
[1] = Antiproliferative activity against human CaEs17 cells assessed as growth inhibition by MTT assay; type: functional, cell-based
Outline: (§1)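 Cells treated in triplicate over a range of concentrations at 37 °C in humidified 5% CO2. At 72 h, MTT (5 mg/mL) was added for 4 h, followed by DMSO solubilisation and OD at 490 nm. IC50 is the concentration giving 50% growth inhibition, reported as mean ± S.D. of three independent experiments.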

Bel-7402 [2] = assay: Induction of cell cycle arrest in human Bel7402 cells assessed as accumulation at G2/M phase at 1 uM incubated for 48 hrs by propidium iodide staining based flow cytometry (reference value: 4.75%); type: functional
Outline: (§2)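 Bel-7402 seeded at 5.0 × 10³ cells/well and grown 24 h at 37 °C. Exponentially growing cells were treated for 48 h, alongside untreated and DMSO-solvent controls. Cells were then centrifuged, fixed overnight in 70% ethanol at 4 °C, and analysed by flow cytometry for phase distribution.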

Bel-7402 [3] = assay: Induction of cell cycle arrest in human Bel7402 cells assessed as accumulation at S phase at 1 uM incubated for 48 hrs by propidium iodide staining based flow cytometry (reference value: 31.89%); type: functional; outline: as §2
Bel-7402 [4] = assay: Induction of cell cycle arrest in human Bel7402 cells assessed as accumulation at G1 phase at 1 uM incubated for 48 hrs by propidium iodide staining based flow cytometry (reference value: 63.86%); type: functional; outline: as §2
Bel-7402 [5] = assay: Induction of cell cycle arrest in human Bel7402 cells assessed as accumulation at G2/M phase at 0.8 uM incubated for 48 hrs by propidium iodide staining based flow cytometry (reference value: 4.75%); type: functional; outline: as §2
Bel-7402 [6] = assay: Induction of cell cycle arrest in human Bel7402 cells assessed as accumulation at S phase at 0.8 uM incubated for 48 hrs by propidium iodide staining based flow cytometry (reference value: 31.89%); type: functional; outline: as §2
Bel-7402 [7] = assay: Induction of cell cycle arrest in human Bel7402 cells assessed as accumulation at G1 phase at 0.8 uM incubated for 48 hrs by propidium iodide staining based flow cytometry (reference value: 63.86%); type: functional; outline: as §2
Bel-7402 [8] = assay: Induction of cell cycle arrest in human Bel7402 cells assessed as accumulation at G2/M phase at 0.6 uM incubated for 48 hrs by propidium iodide staining based flow cytometry (reference value: 4.75%); type: functional; outline: as §2
Bel-7402 [9] = assay: Induction of cell cycle arrest in human Bel7402 cells assessed as accumulation at S phase at 0.6 uM incubated for 48 hrs by propidium iodide staining based flow cytometry (reference value: 31.89%); type: functional; outline: as §2
Bel-7402 [10] = assay: Induction of cell cycle arrest in human Bel7402 cells assessed as accumulation at G1 phase at 0.6 uM incubated for 48 hrs by propidium iodide staining based flow cytometry (reference value: 63.86%); type: functional; outline: as §2
Bel-7402 [11] = assay: Induction of apoptosis in human Bel7402 cells assessed as necrotic cells level at 1 uM incubated for 3 days by Annexin-V and propidium iodide double staining based flow cytometry (reference value: 0.5%); type: functional
Bel-7402 [12] = assay: Induction of apoptosis in human Bel7402 cells assessed as late apoptotic cells level at 1 uM incubated for 3 days by Annexin-V and propidium iodide double staining based flow cytometry (reference value: 2.4%); type: functional
Bel-7402 [13] = assay: Induction of apoptosis in human Bel7402 cells assessed as early apoptotic cells level at 1 uM incubated for 3 days by Annexin-V and propidium iodide double staining based flow cytometry (reference value: 4.5%); type: functional
Bel-7402 [14] = assay: Induction of apoptosis in human Bel7402 cells assessed as viable cells level at 1 uM incubated for 3 days by Annexin-V and propidium iodide double staining based flow cytometry (reference value: 92.6%); type: functional
Bel-7402 [15] = assay: Induction of apoptosis in human Bel7402 cells assessed as necrotic cells level at 0.8 uM incubated for 3 days by Annexin-V and propidium iodide double staining based flow cytometry (reference value: 0.5%); type: functional
Bel-7402 [16] = assay: Induction of apoptosis in human Bel7402 cells assessed as late apoptotic cells level at 0.8 uM incubated for 3 days by Annexin-V and propidium iodide double staining based flow cytometry (reference value: 2.4%); type: functional
Bel-7402 [17] = assay: Induction of apoptosis in human Bel7402 cells assessed as early apoptotic cells level at 0.8 uM incubated for 3 days by Annexin-V and propidium iodide double staining based flow cytometry (reference value: 4.5%); type: functional
Bel-7402 [18] = assay: Induction of apoptosis in human Bel7402 cells assessed as viable cells level at 0.8 uM incubated for 3 days by Annexin-V and propidium iodide double staining based flow cytometry (reference value: 92.6%); type: functional
Bel-7402 [19] = assay: Induction of apoptosis in human Bel7402 cells assessed as necrotic cells level at 0.6 uM incubated for 3 days by Annexin-V and propidium iodide double staining based flow cytometry (reference value: 0.5%); type: functional
Bel-7402 [20] = assay: Induction of apoptosis in human Bel7402 cells assessed as late apoptotic cells level at 0.6 uM incubated for 3 days by Annexin-V and propidium iodide double staining based flow cytometry (reference value: 2.4%); type: functional
Bel-7402 [21] = assay: Induction of apoptosis in human Bel7402 cells assessed as early apoptotic cells level at 0.6 uM incubated for 3 days by Annexin-V and propidium iodide double staining based flow cytometry (reference value: 4.5%); type: functional
Bel-7402 [22] = assay: Induction of apoptosis in human Bel7402 cells assessed as viable cells level at 0.6 uM incubated for 3 days by Annexin-V and propidium iodide double staining based flow cytometry (reference value: 92.6%); type: functional
[23] = molecular target: Glutathione S-transferase P (Homo sapiens) (UniProt P09211); assay: Inhibition of glutathione S-transferase pi in human Bel7402 cell lysates at 40 uM using CDNB and GSH as substrates by spectrophotometry; details: Bel-7402
Sequence of Glutathione S-transferase P (Homo sapiens) (P09211 2-210 limits assumed): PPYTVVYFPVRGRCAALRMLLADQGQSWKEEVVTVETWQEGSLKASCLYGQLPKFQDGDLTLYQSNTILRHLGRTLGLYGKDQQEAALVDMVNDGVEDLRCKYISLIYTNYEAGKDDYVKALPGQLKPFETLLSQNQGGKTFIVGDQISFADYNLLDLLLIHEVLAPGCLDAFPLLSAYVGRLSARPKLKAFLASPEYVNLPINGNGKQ

Bel-7402 [24] = assay: Potency index, ratio of IC50 for oridonin to IC50 for test compound against human Bel7402 cells; type: functional
[25] = Potency index, ratio of IC50 for oridonin to IC50 for test compound against human CaEs17 cells; type: functional
MGC-803 [26] = assay: Potency index, ratio of IC50 for oridonin to IC50 for test compound against human MGC803 cells; type: functional
K562 [27] = assay: Potency index, ratio of IC50 for oridonin to IC50 for test compound against human K562 cells; type: functional
Bel-7402 [28] = assay: Antiproliferative activity against human Bel7402 cells assessed as growth inhibition by MTT assay; type: functional, cell-based; outline: as §1
MGC-803 [29] = assay: Antiproliferative activity against human MGC803 cells assessed as growth inhibition by MTT assay; type: functional, cell-based; outline: as §1
K562 [30] = assay: Antiproliferative activity against human K562 cells assessed as growth inhibition by MTT assay; type: functional, cell-based
Outline: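 K562 cells in log phase seeded at 5 × 10⁴ cells/mL and treated in triplicate across a 0.39–100 range. Cultures were kept at 37 °C in humidified 5% CO2. At 72 h, MTT (5 mg/mL) was added for 4 h, formazan was dissolved in DMSO, and OD was read at 490 nm. IC50 is the concentration giving 50% growth inhibition, reported as mean ± S.D. of three independent experiments.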

## CC(=O)O[C@H]1C(=O)[C@@]2(C)[C@H]([C@H](OC(=O)c3ccccc3)[C@]3(O)C[C@H](OC(=O)[C@H](O)[C@@H](NC(=O)c4ccccc4)c4ccccc4)C(C)=C1C3(C)C)[C@]1(OC(C)=O)CO[C@@H]1C[C@@H]2O [PACLITAXEL]
[1]
  IC50: 430 nM

## C=C1C(=O)[C@@]23C(=O)OC[C@]4([C@@H](OC(C)=O)CCC(C)(C)[C@H]4C=O)[C@@H]2CC[C@H]1[C@H]3OC(=O)c1ccccc1Cl
Bel-7402 [2]
  Activity: 92.16%
Bel-7402 [3]
  Activity: 0%
Bel-7402 [4]
  Activity: 7.84%
Bel-7402 [5]
  Activity: 53.3%
Bel-7402 [6]
  Activity: 5.28%
Bel-7402 [7]
  Activity: 41.69%
Bel-7402 [8]
  Activity: 23.2%
Bel-7402 [9]
  Activity: 20.73%
Bel-7402 [10]
  Activity: 56.07%
Bel-7402 [11]
  Activity: 0.6%
Bel-7402 [12]
  Activity: 12.4%
Bel-7402 [13]
  Activity: 21%
Bel-7402 [14]
  Activity: 66%
Bel-7402 [15]
  Activity: 0.3%
Bel-7402 [16]
  Activity: 9.3%
Bel-7402 [17]
  Activity: 9.6%
Bel-7402 [18]
  Activity: 80.9%
Bel-7402 [19]
  Activity: 0.1%
Bel-7402 [20]
  Activity: 3.8%
Bel-7402 [21]
  Activity: 8.8%
Bel-7402 [22]
  Activity: 87.2%
[23]
  inhibition: 0%
Bel-7402 [24]
  Ratio IC50: 5
[25]
  Ratio IC50: 18
MGC-803 [26]
  Ratio IC50: 4
K562 [27]
  Ratio IC50: 12
Bel-7402 [28]
  IC50: 1390 nM
[1]
  IC50: 600 nM
MGC-803 [29]
  IC50: 1280 nM
K562 [30]
  IC50: 390 nM

## C=C1C(=O)[C@@]23C(=O)OC[C@]4([C@@H](OC(C)=O)CCC(C)(C)[C@H]4C=O)[C@@H]2CC[C@H]1[C@H]3OC(=O)c1ccc([N+](=O)[O-])cc1
Bel-7402 [28]
  IC50: 1740 nM
[1]
  IC50: 1600 nM
MGC-803 [29]
  IC50: 1980 nM
K562 [30]
  IC50: 1140 nM

## C=C1C(=O)[C@@]23C(=O)OC[C@]4([C@@H](OC(C)=O)CCC(C)(C)[C@H]4C=O)[C@@H]2CC[C@H]1[C@H]3OC(=O)CCCC
Bel-7402 [28]
  IC50: 3640 nM
[1]
  IC50: 2850 nM
MGC-803 [29]
  IC50: 2490 nM
K562 [30]
  IC50: 1560 nM

## C=C1C(=O)[C@@]23C(=O)OC[C@]4([C@@H](OC(C)=O)CCC(C)(C)[C@H]4C=O)[C@@H]2CC[C@H]1[C@H]3OC(C)=O
[23]
  inhibition: 7.08%
Bel-7402 [28]
  IC50: 3960 nM
[1]
  IC50: 2800 nM
MGC-803 [29]
  IC50: 3470 nM
K562 [30]
  IC50: 1740 nM

Reference: ChEMBL document CHEMBL2311528, “Synthesis of spirolactone-type diterpenoid derivatives from kaurene-type oridonin with improved antiproliferative effects and their apoptosis-inducing activity in human hepatoma Bel-7402 cells” (Eur J Med Chem, 2013)
